Source: ChEMBL document CHEMBL1811845, “Modulation of GABAA-receptors by honokiol and derivatives: subtype selectivity and structure-activity relationship” (J Med Chem, 2011)

Legend:
[1] = molecular target: Gamma-aminobutyric acid receptor subunit alpha-3/ beta-2 (Homo sapiens) (UniProt P47870+P34903); experiment: Modulation of GABA Aalpha3beta2 receptor expressed in Xenopus laevis oocytes assessed as potentiation of GABA-induced chloride current at holding potential -70 mV by two-microelectrode voltage clamp technique relative to GABA; assay type: cell-based; conditions: Oocyte
Procedure, shortened: (§1)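 Oocytes were injected with α1, α2, α3 or α5 plus β2 cRNA at a 1:1 ratio and stored at 18 °C in ND96, pH 7.4. Enhancement was (I(GABA+compound)/IGABA)−1, and concentration-response data were Hill-fitted for EC50 and nH. Matched DMSO was ≤0.3%.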

[2] = molecular target: T1, Gamma-aminobutyric acid receptor subunit alpha-3/ beta-2 (Homo sapiens, UniProt P34903+P47870); experiment: Modulation of GABA Aalpha3beta2 receptor expressed in Xenopus laevis oocytes assessed as potentiation of GABA-induced chloride current at holding potential -70 mV by two-microelectrode voltage clamp technique; assay type: cell-based, Oocyte
T1 sequence (P47870 whole entry): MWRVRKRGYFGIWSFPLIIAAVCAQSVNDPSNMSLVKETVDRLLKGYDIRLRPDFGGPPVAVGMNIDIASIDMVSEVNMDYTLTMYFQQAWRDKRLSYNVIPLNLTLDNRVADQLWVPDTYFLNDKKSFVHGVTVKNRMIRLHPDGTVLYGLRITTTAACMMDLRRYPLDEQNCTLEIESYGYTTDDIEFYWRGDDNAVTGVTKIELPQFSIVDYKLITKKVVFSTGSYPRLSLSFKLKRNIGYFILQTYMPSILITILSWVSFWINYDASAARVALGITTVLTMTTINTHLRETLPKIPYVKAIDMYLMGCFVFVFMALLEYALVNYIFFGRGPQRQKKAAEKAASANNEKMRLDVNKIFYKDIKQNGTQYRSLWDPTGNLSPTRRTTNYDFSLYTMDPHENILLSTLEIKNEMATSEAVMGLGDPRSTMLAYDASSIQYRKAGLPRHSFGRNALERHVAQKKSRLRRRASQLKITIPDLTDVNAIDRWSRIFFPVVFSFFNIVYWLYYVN
T1 sequence (P34903 whole entry): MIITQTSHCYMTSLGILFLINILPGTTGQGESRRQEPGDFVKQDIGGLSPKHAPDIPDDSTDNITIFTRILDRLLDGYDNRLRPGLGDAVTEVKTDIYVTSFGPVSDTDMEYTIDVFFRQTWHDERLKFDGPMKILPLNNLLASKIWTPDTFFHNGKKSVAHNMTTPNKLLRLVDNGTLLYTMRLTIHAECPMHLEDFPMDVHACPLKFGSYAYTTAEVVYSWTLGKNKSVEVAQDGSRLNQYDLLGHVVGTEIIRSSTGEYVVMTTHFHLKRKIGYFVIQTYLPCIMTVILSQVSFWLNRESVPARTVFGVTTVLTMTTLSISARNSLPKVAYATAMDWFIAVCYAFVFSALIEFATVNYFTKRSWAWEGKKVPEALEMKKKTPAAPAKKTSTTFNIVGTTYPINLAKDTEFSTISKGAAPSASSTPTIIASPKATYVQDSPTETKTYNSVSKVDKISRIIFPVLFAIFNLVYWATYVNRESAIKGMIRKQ
Procedure, shortened: (§2)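 Stage V–VI Xenopus oocytes, defolliculated with 2 mg/mL collagenase, injected with α(1, 2, 3 or 5) and β2 cRNAs mixed 1:1, then kept at 18 °C in ND96 (pH 7.4). Enhancement = I(GABA+compound)/IGABA − 1. Curves were Hill-fitted for EC50. Bath DMSO was at most 0.3%, matched in controls.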

[3] = Modulation of GABA alpha1beta2gamma2s receptor expressed in Xenopus laevis oocytes assessed as potentiation of GABA-induced chloride current at holding potential -70 mV by two-microelectrode voltage clamp technique; assay type: cell-based; conditions: Oocyte
Procedure, shortened: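 Oocytes were injected with α1, β2 and γ2s cRNAs mixed 1:1:10 and stored at 18 °C in ND96 (pH 7.4). GABA was applied at a concentration giving 3–7% of maximal current, determined for each oocyte. Enhancement was taken as (I(GABA+compound)/IGABA) − 1. Concentration–response data were fitted to a Hill equation. Control solutions carried equal DMSO, at most 0.3%.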

[4] = molecular target: GABA-A receptor; GABA-A site (alpha1/beta2 interface) (Homo sapiens) (UniProt P14867+P47870); experiment: Modulation of GABA Aalpha1beta2 receptor expressed in Xenopus laevis oocytes assessed as potentiation of GABA-induced chloride current at holding potential -70 mV at 30 uM by two-microelectrode voltage clamp technique relative to GABA; assay type: cell-based; conditions: Oocyte
Procedure, shortened: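 Single-concentration screen at 30 μM on α1β2 receptors (cRNA 1:1) in Xenopus oocytes. Enhancement was (I(GABA+compound)/IGABA)−1. DMSO was matched in control and test solutions, maximum 0.3% in the bath.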

Oocyte = experiment: Modulation of GABA alpha1beta2gamma2s receptor expressed in Xenopus laevis oocytes assessed as potentiation of GABA-induced chloride current at holding potential -70 mV at 10 uM by two-microelectrode voltage clamp technique relative to GABA; assay type: cell-based
[5] = molecular target: T2, GABA-A receptor; GABA-A site (alpha1/beta2 interface) (Homo sapiens, UniProt P14867+P47870); experiment: Modulation of GABA Aalpha1beta2 receptor expressed in Xenopus laevis oocytes assessed as potentiation of GABA-induced chloride current at holding potential -70 mV by two-microelectrode voltage clamp technique; assay type: cell-based, Oocyte; procedure, shortened: as §2
T2 sequence (P14867 whole entry): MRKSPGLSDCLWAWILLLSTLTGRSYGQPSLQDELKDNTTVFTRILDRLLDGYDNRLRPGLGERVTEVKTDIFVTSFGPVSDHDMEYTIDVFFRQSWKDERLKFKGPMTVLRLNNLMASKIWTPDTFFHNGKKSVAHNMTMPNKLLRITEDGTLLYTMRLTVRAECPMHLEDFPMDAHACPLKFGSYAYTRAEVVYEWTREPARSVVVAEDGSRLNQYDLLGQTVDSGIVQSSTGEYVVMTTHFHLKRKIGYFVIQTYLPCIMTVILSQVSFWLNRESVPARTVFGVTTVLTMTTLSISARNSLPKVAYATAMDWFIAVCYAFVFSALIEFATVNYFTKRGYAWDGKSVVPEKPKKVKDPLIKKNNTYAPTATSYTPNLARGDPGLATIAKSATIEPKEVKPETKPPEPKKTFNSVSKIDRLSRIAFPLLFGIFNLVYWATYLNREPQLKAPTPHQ
T2 sequence (P47870 whole entry): T1 sequence (P47870 whole entry)

[6] = molecular target: Gamma-aminobutyric acid receptor subunit alpha-2/beta-2 (Homo sapiens) (UniProt P47870+P47869); experiment: Modulation of GABA Aalpha2beta2 receptor expressed in Xenopus laevis oocytes assessed as potentiation of GABA-induced chloride current at holding potential -70 mV by two-microelectrode voltage clamp technique relative to GABA; assay type: cell-based; conditions: Oocyte; procedure, shortened: as §1

**Q.** Which Smax [1] does the source give for C=CCc1ccc(O)c(-c2ccc(O)c(CC=C)c2)c1 [HONOKIOL] here?
**A.** 2390%

**Q.** What about the EC50 [2] of the same molecule?
**A.** 52.4 µM

**Q.** What about the EC50 [3] of the same molecule?
**A.** 36.2 µM

**Q.** And the Activity [4]?
**A.** 376%

**Q.** What about the Activity (Oocyte) of the same molecule?
**A.** 101%

**Q.** And the EC50 [5]?
**A.** 39.3 µM

**Q.** What about the Smax [6] of the same molecule?
**A.** 1130%
